Target: Glutamate NMDA receptor
Test: Binding affinity towards NMDA receptor to displace [3H]-L-689,560 from rat cortical membranes

Row | SMILES | IC50
1 | COC(=O)c1c(O)c2ccc(Cl)cc2[nH]c1=O | 6.4 µM
2 | O=C(OCCc1ccccc1O)c1c(O)nc2cc(Cl)ccc2c1O | 7.12 µM
3 | CCOC(=O)c1c(O)c2ccc([N+](=O)[O-])cc2[nH]c1=O | 25.4 µM
4 | O=C(OCCCCc1cccc(O)c1)c1c(O)nc2cc(Cl)ccc2c1O | 2.62 µM
5 | O=C1CC(=O)c2ccc(Cl)cc2N1 | > 100 µM
6 | O=C(SCCc1ccccc1)c1c(O)nc2cc(Cl)ccc2c1O | > 10 µM
7 | O=C(OCC#Cc1cccc(O)c1)c1c(O)c2ccc(Cl)cc2[nH]c1=O | 0.17 µM
8 | CC(=O)c1c(O)nc2cc(Cl)ccc2c1O | > 100 µM
9 | C#CCOC(=O)c1c(O)nc2cc(Cl)ccc2c1O | 9 µM
10 | NC(=O)c1c(O)nc2cc(Cl)ccc2c1O | > 100 µM
11 | CCOC(=O)C1C(=O)Nc2cc(Cl)ccc2C1=O (stereo not drawn) | 16.7 µM
12 | CCOC(=O)c1c(O)nc2cccc(C)c2c1O | > 1000 µM
13 | COc1cccc(C#CCOC(=O)c2c(O)nc3cc(Cl)ccc3c2O)c1 | 0.27 µM
14 | O=C(OCCCc1cccc(O)c1)c1c(O)nc2cc(Cl)ccc2c1O | 2.64 µM
15 | O=C(NO)c1c(O)nc2cc(Cl)ccc2c1O | 6.32 µM
16 | CONC(=O)c1c(O)nc2cc(Cl)ccc2c1O | 3.09 µM
17 | CCOC(=O)c1c(O)nc2cc([N+](=O)[O-])c([N+](=O)[O-])cc2c1O | 10.5 µM
18 | C=CCOC(=O)c1c(O)c2ccc(Cl)cc2[nH]c1=O | 6.42 µM
19 | CCCOC(=O)c1c(O)nc2cc(Cl)ccc2c1O | > 100 µM
20 | O=C1Nc2cc(Cl)ccc2C(=O)C1C(=O)c1ccccc1 (stereo not drawn) | 3.16 µM
21 | O=C(c1cccnc1)c1c(O)nc2cc(Cl)ccc2c1O | 6.85 µM
22 | O=C(OCc1cccc(O)c1)c1c(O)nc2cc(Cl)ccc2c1O | 6.13 µM
23 | O=C(c1c(O)nc2cc(Cl)ccc2c1O)C1CCCCC1 | > 100 µM
24 | CCOC(=O)C1Oc2ccc(Cl)cc2NC1=O (stereo not drawn) | > 100 µM

Row | SMILES | IC50
25 | COC(=O)C1C(=O)Nc2cc(Cl)ccc2S1(=O)=O (stereo not drawn) | 13.6 µM
26 | CCOC(=O)c1c(O)nc2cc(C#N)ccc2c1O | 26 µM
27 | O=C(Cc1ccccc1)c1c(O)c2ccc(Cl)cc2[nH]c1=O | 0.93 µM
28 | O=C(NOCc1ccccc1)c1c(O)nc2cc(Cl)ccc2c1O | > 100 µM
29 | CN(Cc1ccccc1)C(=O)c1c(O)nc2cc(Cl)ccc2c1O | > 100 µM
30 | O=C(OCCc1cccc(O)c1)c1c(O)nc2cc(Cl)ccc2c1O | 1.82 µM
31 | O=C(c1ccco1)c1c(O)nc2cc(Cl)ccc2c1O | 2.39 µM
32 | O=C(Cc1cccs1)c1c(O)nc2cc(Cl)ccc2c1O | 1.07 µM
33 | O=C(NCCc1ccc(O)cc1)c1c(O)nc2cc(Cl)ccc2c1O | > 100 µM
34 | O=C(CCc1ccccc1)c1c(O)nc2cc(Cl)ccc2c1O | > 100 µM
35 | O=C(OCCc1c[nH]c2ccccc12)c1c(O)nc2cc(Cl)ccc2c1O | 0.43 µM
36 | COC(=O)C1C(=O)Nc2cc(Cl)ccc21 (stereo not drawn) | > 100 µM
37 | O=C(c1c(O)nc2cc(Cl)ccc2c1O)N(O)CCc1ccccc1 | 9.3 µM
38 | CCOC(=O)c1c(O)nc2cc(C(F)(F)F)ccc2c1O | 12.3 µM
39 | CCOC(=O)c1c(O)nc2ccc(Cl)cc2c1O | > 100 µM
40 | O=C(OCCc1ccccn1)c1c(O)nc2cc(Cl)ccc2c1O | 27.5 µM
41 | O=C1CS(=O)(=O)c2ccc(Cl)cc2N1 | > 100 µM
42 | O=C(OCCc1cccs1)c1c(O)nc2cc(Cl)ccc2c1O | 3 µM
43 | O=C(c1ccsc1)c1c(O)nc2cc(Cl)ccc2c1O | 1.97 µM
44 | CON(C)C(=O)c1c(O)nc2cc(Cl)ccc2c1O | 47.1 µM
45 | CCOC(=O)c1c(O)nc2ccccc2c1O | > 100 µM
46 | CCOC(=O)c1c(O)nc2c(C)cccc2c1O | > 100 µM
47 | O=C(OCCc1ccc(O)cc1)c1c(O)nc2cc(Cl)ccc2c1O | 2.93 µM

Tested on: Mus musculus
Test: Effective dose of compound required to protect audiogenic seizure in DBA/2 mice administered ip
Type: functional
In short: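 DBA/2 mice received compound intraperitoneally 30 min before audiogenic seizure induction. Protection was reported as an ED50 or as number protected/number tested at a single dose.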

Row | SMILES | ED50
48 | O=C(Cc1ccccc1)c1c(O)c2ccc(Cl)cc2[nH]c1=O | 31.6 mg/kg
49 | O=C(c1c(O)nc2cc(Cl)ccc2c1O)C1CC1 | 4.1 mg/kg

Species on record: Rattus norvegicus
Test: Antagonistic activity against NMDA-induced response in rat cortical slice
Type: functional
In short: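 Rat cortical slices were challenged with NMDA, with and without antagonist. Apparent Kb was calculated from the rightward shift of the NMDA concentration-response curve. Values are means of at least three experiments, with maximum variance (geometric mean) of 15%.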

Row | SMILES | Kb
50 | CCOC(=O)C1C(=O)Nc2cc(Cl)ccc2C1=O (stereo not drawn) | 65.4 µM
51 | O=C(Cc1ccccc1)c1c(O)c2ccc(Cl)cc2[nH]c1=O | 3.92 µM
52 | O=C(c1c(O)nc2cc(Cl)ccc2c1O)C1CC1 | 3.39 µM
53 | COC(=O)C1C(=O)Nc2cc(Cl)ccc21 (stereo not drawn) | 441 µM

— ChEMBL document CHEMBL1126880, “3-Acyl-4-hydroxyquinolin-2(1H)-ones. Systemically active anticonvulsants acting by antagonism at the glycine site of the N-methyl-D-aspartate receptor complex” (J Med Chem, 1993)
